Data on 18 compounds can be found in ChEMBL document CHEMBL1145837, “Design and synthesis of 4,6-di-tert-butyl-2,3-dihydro-5-benzofuranols as a novel series of antiatherogenic antioxidants” (J Med Chem, 2003).

As a reminder, the IC50 is the concentration needed to halve the response being measured.

The species named for series [1] is Oryctolagus cuniculus. As to the kind of experiment: Inhibition of LDL oxidation induced by cupric ions (CuSO4) at 1 uM expressed as % control. It is filed as functional. In a few lines: (§1)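 Rabbit LDL (d 1.019–1.063 g/mL, sequential ultracentrifugation) at 200 μg/mL with compound at stated concentration, oxidized by soybean lipoxygenase type-IS or CuSO4 at 37 °C for 24 h in CO2 incubator. Read-out: TBARS and LDL fluorescence by gel permeation chromatography (0.1 M NaCl, 0.05 M Tris pH 7.4); expressed as % of control; duplicate or more.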

Series [2] is filed under the species Oryctolagus cuniculus. Briefly: Inhibition of LDL oxidation induced by cupric ions (CuSO4) at 10 uM expressed as % control. It is filed as functional. In a few lines: as §1
Series [3] concerns the target T1, Seed linoleate 13S-lipoxygenase-1 (Glycine max) (UniProt P08170).
T1 sequence (whole entry): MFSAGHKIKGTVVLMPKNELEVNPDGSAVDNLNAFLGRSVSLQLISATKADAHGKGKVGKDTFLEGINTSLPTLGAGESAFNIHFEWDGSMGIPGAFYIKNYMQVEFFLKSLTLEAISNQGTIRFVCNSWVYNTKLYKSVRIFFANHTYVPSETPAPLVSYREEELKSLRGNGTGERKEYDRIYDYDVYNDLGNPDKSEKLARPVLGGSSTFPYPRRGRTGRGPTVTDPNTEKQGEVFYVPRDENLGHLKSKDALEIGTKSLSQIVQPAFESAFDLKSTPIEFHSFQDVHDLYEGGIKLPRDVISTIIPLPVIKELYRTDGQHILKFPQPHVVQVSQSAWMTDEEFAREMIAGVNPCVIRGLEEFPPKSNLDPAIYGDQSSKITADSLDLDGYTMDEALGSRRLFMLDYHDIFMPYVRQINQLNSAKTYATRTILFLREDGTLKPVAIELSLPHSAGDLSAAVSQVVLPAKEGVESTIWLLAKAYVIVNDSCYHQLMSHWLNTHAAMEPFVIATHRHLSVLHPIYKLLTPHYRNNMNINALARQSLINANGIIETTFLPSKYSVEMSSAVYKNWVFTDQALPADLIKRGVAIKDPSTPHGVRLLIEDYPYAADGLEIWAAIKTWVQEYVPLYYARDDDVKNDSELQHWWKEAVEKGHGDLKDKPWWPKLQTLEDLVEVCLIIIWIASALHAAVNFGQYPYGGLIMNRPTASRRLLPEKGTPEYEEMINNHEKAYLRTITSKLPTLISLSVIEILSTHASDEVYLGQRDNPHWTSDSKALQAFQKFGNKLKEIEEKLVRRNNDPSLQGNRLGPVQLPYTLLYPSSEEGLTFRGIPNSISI
As to the kind of experiment: Inhibition of LDL oxidation induced by soybean lipoxygenase (SLO) at 0.5 uM expressed as % control. It is filed as functional. In a few lines:
as §1

For series [4], the target named is T1, Seed linoleate 13S-lipoxygenase-1 (Glycine max). As to the kind of experiment: Inhibition of LDL oxidation induced by soybean lipoxygenase (SLO) at 5 uM expressed as % control. It is filed as functional. The gist of the method:
as §1

Series [5] can be described thus: Inhibition of MCLA chemiluminescence generated by autoxidation of linoleic acid. In a few lines: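 Linoleic acid peroxyl radicals from autoxidation of 1 mM linoleic acid in 1-butanol with 10 μM MCLA, 10 min at 37 °C under air; quenching measured as change in MCLA chemiluminescence after compound addition; IC50 derived; duplicate or more.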
Series [6] relates to Oryctolagus cuniculus. As to the kind of experiment: Distribution of compound into VLDL lipoprotein fraction of WHHL Rabbit's plasma after oral administration. Type of series: ADME, organism-based. The settings on record: in vivo. The gist of the method: (§2)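 WHHL rabbits given test compound orally (250 mg/kg) once daily for 9 days; at 24 h after final dose plasma lipoproteins isolated by Havel procedure, EtOAc-extracted, compound content per mg lipoprotein measured by reverse-phase HPLC. Mean ± range, n = 2.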

The subject of series [7] is Oryctolagus cuniculus. Briefly: Distribution of compound into LDL lipoprotein fraction of WHHL Rabbit's plasma after oral administration. It is filed as ADME, organism-based. The settings on record: in vivo. In a few lines:
as §2

Series [8] deals with Oryctolagus cuniculus. Briefly: Distribution of compound into HDL lipoprotein fraction of WHHL Rabbit's plasma after oral administration. It is filed as ADME, organism-based. The settings on record: in vivo. In a few lines:
as §2

Series [9] relates to Oryctolagus cuniculus. Briefly: Distribution of compound into HDL lipoprotein fraction of WHHL Rabbit's plasma after oral administration; ND means not detected. Type of series: ADME, organism-based. Particulars: in vivo. In a few lines: as §2

On to `CC(C)(C)c1cc2c(c(C(C)(C)C)c1O)CC1(CCCCC1)O2`, for which the LDL oxidation remaining, % of control turned out to be 77% in the series listed under Oryctolagus cuniculus [1], 16% in the series filed under Oryctolagus cuniculus [2], 34.1% in series [3] and 0% in series [4]. 9.3 µM corresponded to half-maximal inhibition in series [5] (IC50).

`CCCCCC1(CCCCC)Cc2c(cc(C(C)(C)C)c(O)c2C(C)(C)C)O1` [BO-653] yielded a VLDL in the series on Oryctolagus cuniculus [6] of 119.25 µg/mg. The compound further returned an LDL in the series with Oryctolagus cuniculus [7] of 28.6 µg/mg. Also, the HDL in the series with Oryctolagus cuniculus [8] was determined as 2.98 µg/mg. For the same compound, the LDL oxidation remaining, % of control was 96% in the series listed under Oryctolagus cuniculus [1], 42% in the series filed under Oryctolagus cuniculus [2], 60.9% in series [3] and 4.6% in series [4]. In addition, the IC50 in [5] was found to be 4.6 µM.

For `CC(C)(C)c1cc2c(c(C(C)(C)C)c1O)CC(Cc1ccccc1)(Cc1ccccc1)O2`, the LDL oxidation remaining, % of control was found to be 93% in the series listed under Oryctolagus cuniculus [1], 11% in the series listed under Oryctolagus cuniculus [2], 63.5% in series [3] and 3.6% in series [4]. Also, in [5], the IC50 worked out at 10.6 µM.

For the compound `CCCCCCCC1(CCCCCCC)Cc2c(cc(C(C)(C)C)c(O)c2C(C)(C)C)O1`, the LDL oxidation remaining, % of control came out at 89% in the series filed under Oryctolagus cuniculus [1], 83% in the series filed under Oryctolagus cuniculus [2], 88.4% in [3] and 18.5% in series [4].

As for `CCCCCCC1(CCCCCC)Cc2c(cc(C(C)(C)C)c(O)c2C(C)(C)C)O1`, the LDL oxidation remaining, % of control in the series filed under Oryctolagus cuniculus [1] worked out at 86%; in the series listed under Oryctolagus cuniculus [2], 23%; in series [3] it was 75.5%; in series [4], 2.7%.

On to `CC(C)(C)c1cc2c(c(C(C)(C)C)c1O)CC1(CCCCCCC1)O2`, for which the LDL oxidation remaining, % of control in the series listed under Oryctolagus cuniculus [1] was 92%; in the series filed under Oryctolagus cuniculus [2], 22%; in series [3] it was 97.2%; in series [4] it was 9%. This compound also returned an IC50 in series [5] of 9.4 µM.

With `CCC1(CC)Cc2c(cc(C(C)(C)C)c(O)c2C(C)(C)C)O1`, the LDL oxidation remaining, % of control in the series filed under Oryctolagus cuniculus [1] stood at 77%; in the series filed under Oryctolagus cuniculus [2], 10%; in [3], 9.4%; in series [4], 1.3%. Besides, the IC50 in series [5] worked out at 4.3 µM.

With `CCCC1(CCC)Cc2c(cc(C(C)(C)C)c(O)c2C(C)(C)C)O1`, the LDL oxidation remaining, % of control in the series filed under Oryctolagus cuniculus [1] came to 87%; in the series filed under Oryctolagus cuniculus [2], 13%; in [3], 33.3%; in series [4], 0%. The IC50 in [5] is 4 µM.

With `CCCCC1(CCCC)Cc2c(cc(C(C)(C)C)c(O)c2C(C)(C)C)O1`, the VLDL in the series on Oryctolagus cuniculus [6] turned out to be 57.07 µg/mg. The compound further showed an LDL in the series with Oryctolagus cuniculus [7] of 11.04 µg/mg. This compound also gave an HDL with Oryctolagus cuniculus [8] of 3.22 µg/mg. The LDL oxidation remaining, % of control is 82% in the series listed under Oryctolagus cuniculus [1], 12% in the series listed under Oryctolagus cuniculus [2], 51.5% in series [3] and 0.5% in series [4]. 7.9 µM corresponded to half-maximal inhibition in [5] (IC50).

In the series with Oryctolagus cuniculus [6], `CC(C)(Sc1cc(C(C)(C)C)c(O)c(C(C)(C)C)c1)Sc1cc(C(C)(C)C)c(O)c(C(C)(C)C)c1` [PROBUCOL] yielded a VLDL of 5.48 µg/mg. The same compound registered an LDL with Oryctolagus cuniculus [7] of 2.57 µg/mg. The same compound displayed an HDL in the series on Oryctolagus cuniculus [8] of 0.44 µg/mg. Moreover, the LDL oxidation remaining, % of control in the series listed under Oryctolagus cuniculus [1] is 87%; in the series listed under Oryctolagus cuniculus [2] it was 28%; in [3], 73.9%; in [4], 14%. In addition, the IC50 in series [5] was determined as 165 µM.

Regarding `CC(C)(C)c1cc2c(c(C(C)(C)C)c1O)CC1(CCCC1)O2`, the LDL oxidation remaining, % of control in the series filed under Oryctolagus cuniculus [1] is 85%; in the series filed under Oryctolagus cuniculus [2] it was 12%; in series [3], 46.2%; in series [4], 0.4%. This compound came in with an IC50 in [5] of 6.6 µM.

For `CC(C)(C)c1cc2c(c(C(C)(C)C)c1O)CC1(CCCCCC1)O2`, the LDL oxidation remaining, % of control turned out to be 91% in the series filed under Oryctolagus cuniculus [1], 9% in the series listed under Oryctolagus cuniculus [2], 93.4% in series [3] and 2.3% in series [4]. In series [5], the IC50 was determined as 7.9 µM.

As to `CC(C)CCC1(CCC(C)C)Cc2c(cc(C(C)(C)C)c(O)c2C(C)(C)C)O1`, the VLDL in the series with Oryctolagus cuniculus [6] was 25.64 µg/mg. Further, the LDL in the series on Oryctolagus cuniculus [7] stood at 9.34 µg/mg. The HDL result in the series on Oryctolagus cuniculus [9] was “Not detected”. The LDL oxidation remaining, % of control in the series listed under Oryctolagus cuniculus [1] stood at 78%; in the series filed under Oryctolagus cuniculus [2], 23%; in series [3], 91.5%; in series [4] it was 7.1%. Besides, inhibition in series [5] was half-maximal at 5.7 µM (IC50).

As to `CCCCCCCCC1(CCCCCCCC)Cc2c(cc(C(C)(C)C)c(O)c2C(C)(C)C)O1`, the VLDL in the series on Oryctolagus cuniculus [6] amounted to 1.16 µg/mg. Besides, the LDL in the series on Oryctolagus cuniculus [7] turned out to be 0.36 µg/mg. Further, the HDL result in the series with Oryctolagus cuniculus [9] is “Not detected”. Besides, the LDL oxidation remaining, % of control in the series listed under Oryctolagus cuniculus [1] came out at 85%; in the series filed under Oryctolagus cuniculus [2] it was 72%; in series [3], 89.8%; in series [4] it was 11.3%. The IC50 in series [5] is 5.6 µM.

`CC(C)(C)c1cc2c(c(C(C)(C)C)c1O)CC(C(C)(C)C)O2` (stereo unspecified): the VLDL with Oryctolagus cuniculus [6] was determined as 27.69 µg/mg. In the series on Oryctolagus cuniculus [7], the LDL amounted to 5.08 µg/mg. The HDL entry in the series on Oryctolagus cuniculus [9] is given as “Not detected”. For the same compound, the LDL oxidation remaining, % of control in the series filed under Oryctolagus cuniculus [1] amounted to 74%; in the series filed under Oryctolagus cuniculus [2], 11%; in [3], 99%; in [4] it was 1.8%. The same compound registered an IC50 in series [5] of 8.4 µM.

As to `CC(C)(C)c1cc2c(c(C(C)(C)C)c1O)CCO2`, the LDL oxidation remaining, % of control worked out at 53% in the series filed under Oryctolagus cuniculus [1], 11% in the series listed under Oryctolagus cuniculus [2], 36% in series [3] and 6.9% in [4]. The midpoint of inhibition in [5], the IC50, lay at 7.2 µM.

Turning to `CC1(C)Cc2c(cc(C(C)(C)C)c(O)c2C(C)(C)C)O1`, the LDL oxidation remaining, % of control in the series listed under Oryctolagus cuniculus [1] is 56%; in the series listed under Oryctolagus cuniculus [2] it was 10%; in series [3] it was 39.8%; in [4] it was 1.8%. Moreover, the IC50 in series [5] was 6.7 µM.

Take `CC(C)(C)c1cc2c(c(C(C)(C)C)c1O)CC1(CCOCC1)O2`: the LDL oxidation remaining, % of control was found to be 87% in the series filed under Oryctolagus cuniculus [1], 22% in the series filed under Oryctolagus cuniculus [2], 71.8% in series [3] and 4.7% in series [4]. The compound also showed an IC50 in series [5] of 8.2 µM.
